Test results from ChEMBL document CHEMBL2062388, “Integrated virtual screening for the identification of novel and selective peroxisome proliferator-activated receptor (PPAR) scaffolds” (J Med Chem, 2012).
Calls of active or inactive are those of the source. The calls are words filed in the database; no cut-off is given here.

Key:
[1] = biological target: T1, Peroxisome proliferator-activated receptor gamma (Homo sapiens) (UniProt P37231); assay: Displacement of pan-PPAR fluormone from PPARgamma LBD at >= 100 uM by TR-FRET based LanthaScreen assay
T1 sequence (whole entry): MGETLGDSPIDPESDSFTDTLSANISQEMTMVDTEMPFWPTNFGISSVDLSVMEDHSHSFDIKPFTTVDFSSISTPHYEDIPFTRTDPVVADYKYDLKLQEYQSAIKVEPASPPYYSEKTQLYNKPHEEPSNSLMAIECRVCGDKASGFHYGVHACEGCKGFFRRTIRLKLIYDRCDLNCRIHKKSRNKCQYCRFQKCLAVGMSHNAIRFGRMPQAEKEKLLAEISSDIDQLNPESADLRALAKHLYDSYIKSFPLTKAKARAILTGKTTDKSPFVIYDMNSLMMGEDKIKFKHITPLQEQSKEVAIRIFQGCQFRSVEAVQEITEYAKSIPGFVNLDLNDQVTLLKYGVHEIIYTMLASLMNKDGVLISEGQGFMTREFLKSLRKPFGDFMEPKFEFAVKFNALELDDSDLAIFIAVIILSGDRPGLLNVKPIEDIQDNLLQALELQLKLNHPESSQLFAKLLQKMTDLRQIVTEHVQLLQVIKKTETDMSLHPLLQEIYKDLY

[2] = Octanol-water partition coefficient, log P of the compound; type: physicochemical
[3] = biological target: T1, Peroxisome proliferator-activated receptor gamma (Homo sapiens); assay: Binding affinity to PPARgamma LBD at >= 100 uM by fluorescence polarization based competitive binding assay
[4] = biological target: T2, Peroxisome proliferator-activated receptor gamma (Homo sapiens, UniProt P37231); assay: Binding affinity to PPARgamma LBD by fluorescence polarization based competitive binding assay
T2 sequence (P37231 whole entry): T1 sequence (whole entry)

[5] = biological target: T1, Peroxisome proliferator-activated receptor gamma (Homo sapiens); assay: Agonist activity at PPARgamma LBD in human 293H DA cells after 16 hrs by TR-FRET activation reporter assay relative to rosiglitazone; type: functional, cell-based
Outline: (§1)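 GeneBLAzer PPARγ 293H DA cells plated at 30 000 cells/well, exposed to compound (0.1 to 10 000 nM; 0.1% DMSO final) for approximately 16 h. LiveBLAzer-FRET B/G substrate loaded for 2 h, then fluorescence read at 460 and 530 nm. […] EC50 from sigmoidal varying-slope fit. Triplicates, at least two independent experiments.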

[6] = biological target: T2, Peroxisome proliferator-activated receptor gamma; assay: (§2) Agonist activity at PPARgamma LBD in human 293H DA cells after 16 hrs by TR-FRET activation reporter assay; type: functional, cell-based; outline: as §1
[7] = biological target: T1, Peroxisome proliferator-activated receptor gamma (Homo sapiens); assay: as §2; type: functional, cell-based; outline: as §1
[8] = biological target: T3, Peroxisome proliferator-activated receptor alpha (Homo sapiens, UniProt Q07869); assay: Displacement of pan-PPAR fluormone from PPARalpha LBD by TR-FRET based LanthaScreen assay
T3 sequence (Q07869 whole entry): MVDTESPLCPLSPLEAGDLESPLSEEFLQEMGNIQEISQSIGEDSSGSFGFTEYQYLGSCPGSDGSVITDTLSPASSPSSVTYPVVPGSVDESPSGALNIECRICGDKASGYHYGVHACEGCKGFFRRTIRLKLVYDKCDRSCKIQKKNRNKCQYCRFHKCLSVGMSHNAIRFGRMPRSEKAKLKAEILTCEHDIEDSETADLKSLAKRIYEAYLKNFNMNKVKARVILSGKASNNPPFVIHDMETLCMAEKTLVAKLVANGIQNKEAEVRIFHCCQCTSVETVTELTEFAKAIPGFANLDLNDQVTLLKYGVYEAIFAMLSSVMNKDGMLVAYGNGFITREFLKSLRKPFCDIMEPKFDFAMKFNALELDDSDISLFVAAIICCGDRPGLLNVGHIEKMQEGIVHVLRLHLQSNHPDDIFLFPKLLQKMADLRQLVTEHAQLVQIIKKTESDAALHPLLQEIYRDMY

[9] = biological target: T2, Peroxisome proliferator-activated receptor gamma; assay: Displacement of pan-PPAR fluormone from PPARgamma LBD by TR-FRET based LanthaScreen assay
[10] = biological target: T4, Peroxisome proliferator-activated receptor delta (Homo sapiens, UniProt Q03181); assay: Displacement of pan-PPAR fluormone from PPARdelta LBD by TR-FRET based LanthaScreen assay
T4 sequence (Q03181 whole entry): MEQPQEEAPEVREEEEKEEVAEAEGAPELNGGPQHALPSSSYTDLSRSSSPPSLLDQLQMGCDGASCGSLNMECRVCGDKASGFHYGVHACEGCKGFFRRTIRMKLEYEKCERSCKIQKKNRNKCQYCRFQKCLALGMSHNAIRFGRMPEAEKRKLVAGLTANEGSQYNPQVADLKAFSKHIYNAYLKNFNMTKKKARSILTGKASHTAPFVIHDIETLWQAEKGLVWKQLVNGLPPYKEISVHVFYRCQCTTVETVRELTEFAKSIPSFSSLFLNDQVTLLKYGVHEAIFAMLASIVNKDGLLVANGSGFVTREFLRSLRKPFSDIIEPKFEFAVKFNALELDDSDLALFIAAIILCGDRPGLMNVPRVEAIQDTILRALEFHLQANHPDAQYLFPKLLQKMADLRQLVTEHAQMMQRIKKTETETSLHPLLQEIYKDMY

[11] = biological target: PPAR delta/gamma (Homo sapiens) (UniProt P37231+Q03181); assay: Selectivity ratio of EC50 for PPARdelta LBD to EC50 for PPARgamma LBD
[12] = species: Homo sapiens; assay: Selectivity ratio of EC50 for PPARalpha LBD to EC50 for PPARgamma LBD
[13] = biological target: T5, Peroxisome proliferator-activated receptor alpha (Homo sapiens) (UniProt Q07869); assay: Displacement of pan-PPAR fluormone from PPARalpha LBD at >= 100 uM by TR-FRET based LanthaScreen assay
T5 sequence (whole entry): T3 sequence (Q07869 whole entry)

CC(C)(Sc1ccc(CCN(CCCCC2CCCCC2)C(=O)NC2CCCCC2)cc1)C(=O)O [GW7647]
inhibition [1]: inactive | logP [2]: 8.02 | inhibition [3]: inactive

CN(CCOc1ccc(C[C@H](Nc2ccccc2C(=O)c2ccccc2)C(=O)O)cc1)c1ccccn1
logP [2]: 5.23

O=C1NC(=S)NC(=O)C1=Cc1ccc(OCc2ccccc2)c(Cl)c1
EC50 [4]: 325 nM | logP [2]: 3.11 | Emax [5]: 91.6% | EC50 [6]: 467 nM | Activity [7]: Dose-dependent effect | EC50 [8]: Not Active | EC50 [9]: 215 nM

O=C(Nn1cc([N+](=O)[O-])cn1)c1cccc(COc2ccc(Br)cc2)c1
EC50 [4]: 5450 nM | EC50 [10]: 21000 nM | logP [2]: 3.71 | Emax [5]: 68.7% | Ratio EC50 [11]: 4 | EC50 [6]: 682 nM | Activity [7]: Dose-dependent effect | Ratio EC50 [12]: 2 | EC50 ([8]; read-out: EC50): 11400 nM | EC50 [9]: 5450 nM

CCOC(=O)c1sc(N2C(=O)C(O)=C(C(=O)c3cccs3)C2c2ccc(C)o2)nc1C (stereo unspecified)
inhibition [13]: inactive | EC50 [4]: 2400 nM | EC50 [10]: 26000 nM | logP [2]: 2.39 | Emax [5]: 77.5% | Ratio EC50 [11]: 10.8 | EC50 [6]: 594 nM | Activity [7]: Dose-dependent effect | EC50 [9]: 2400 nM

Cc1cc(SCc2sc(-c3ccc(C(F)(F)F)c(F)c3)nc2C)ccc1OCC(=O)O
inhibition [1]: inactive | logP [2]: 5.95 | inhibition [3]: inactive | EC50 ([8]; read-out: EC50): 920 nM

CN(CCOc1ccc(CC2SC(=O)NC2=O)cc1)c1ccccn1 (stereo unspecified) [ROSIGLITAZONE]
inhibition [13]: inactive | logP [2]: 2.62
